From PubChem
TRPML3 agonist = human TRPML3 channel agonists, primary screen, cell-based, HEK293 TRPML3-YFP, Fluo-8 calcium fluorescence, 3 µM; AID 1448, 2008; activation, % at 3 µM; Mucolipin-3 (Homo sapiens), Q8TDD5; actives 0.29% (n = 220,000); 100% = the carbachol control signal;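 active means activation above its plate's cutoff, the mean activation of the plate's test wells plus 3 SD, cut at about 12% in these data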
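Material: HEK293 cells stably carrying human TRPML3-YFP; compound dosing: single dose, 3 µM final nominal compound, 0.3% DMSO final; incubation: 1-h 37 °C dye load, 5-s basal, 120-s post-compound reads; technique: Fluo-8 intracellular calcium fluorescence, excitation 470-495 nm, emission 515-575 nm; read-out basis: percent activation from peak-to-basal fluorescence ratio, scaled between DMSO and carbachol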
OX1R antag-1 = OX1R (HCRTR1) antagonists, primary screen, fluorescence, CHO/OX1R cells, Fluo-8 calcium, orexin A. Orexin/Hypocretin receptor type 1 (Homo sapiens), O43613. Fluo-8 calcium fluorescence. inhibition, % at 5 µM. actives 0.43% (n = 330,000);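 active means inhibition above its plate's threshold, mean inhibition of all tested compounds on the plate plus 3 SD, cut at about 37% in these data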
Target sequence (O43613 whole entry, looked up): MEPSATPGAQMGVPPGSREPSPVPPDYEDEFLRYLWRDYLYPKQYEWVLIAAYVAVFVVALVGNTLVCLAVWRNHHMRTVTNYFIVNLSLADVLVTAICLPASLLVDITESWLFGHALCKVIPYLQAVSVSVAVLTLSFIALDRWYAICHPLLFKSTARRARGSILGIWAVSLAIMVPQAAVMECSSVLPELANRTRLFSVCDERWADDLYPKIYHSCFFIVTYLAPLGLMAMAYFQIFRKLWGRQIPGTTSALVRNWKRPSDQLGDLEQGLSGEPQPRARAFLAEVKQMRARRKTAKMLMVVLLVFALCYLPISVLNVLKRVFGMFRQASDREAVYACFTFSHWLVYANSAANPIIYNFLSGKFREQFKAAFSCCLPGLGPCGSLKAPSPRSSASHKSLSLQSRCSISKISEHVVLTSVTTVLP
TRPN1 ag = zebrafish TRPN1 channel agonists, primary screen, cell-based, HEK293, calcium fluorescence; transient receptor potential cation channel N1 (TRPN1/NompC), Danio rerio; HEK293 zebrafish TRPN1-YFP, Fluo-8 calcium fluorescence; 100% = response to 87 µM carbachol; activation, % at 3 µM; actives 0.18% (n = 220,000); AID 1424, 2008;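 active means activation above its plate's cutoff, the mean activation of test wells on that plate plus 3 SD, cut at about 19% in these data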
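Control set: carbachol 87 µM as high control, DMSO as low control; system: HEK293 stable line with zebrafish TRPN1-YFP; read-out: % activation versus carbachol response; detection: intracellular calcium fluorescence with Fluo-8; doses: single test compound dose, 3 µM nominal, 0.3% DMSO; schedule: dye 1 h 37 °C plus 30 min RT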
OX1R antag-2 = antagonists of human orexin 1 receptor (OX1R). inhibition, % at 6.6 µM. OX1R-expressing cells, FRET antagonist read-out. Orexin/Hypocretin receptor type 1 (Homo sapiens), O43613. actives 1.8% (n = 330,000); in the data active means inhibition mostly above about 38%, no sharp cut-off; inactive means mostly below about 40%
GPR7 antag = GPR7 receptor antagonists, primary screen, cell-based, fluorescence, single concentration | actives 1.1% (n = 290,000) | inhibition, % at 4.4 µM | GPR7-expressing cells, fluorescence antagonist assay | Neuropeptides B/W receptor type 1 (Homo sapiens), P48145; in the data active means inhibition above about 16%, passing the limit was not always enough;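 further: cells stimulated with the agonist NPW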
Target sequence (P48145 whole entry, looked up): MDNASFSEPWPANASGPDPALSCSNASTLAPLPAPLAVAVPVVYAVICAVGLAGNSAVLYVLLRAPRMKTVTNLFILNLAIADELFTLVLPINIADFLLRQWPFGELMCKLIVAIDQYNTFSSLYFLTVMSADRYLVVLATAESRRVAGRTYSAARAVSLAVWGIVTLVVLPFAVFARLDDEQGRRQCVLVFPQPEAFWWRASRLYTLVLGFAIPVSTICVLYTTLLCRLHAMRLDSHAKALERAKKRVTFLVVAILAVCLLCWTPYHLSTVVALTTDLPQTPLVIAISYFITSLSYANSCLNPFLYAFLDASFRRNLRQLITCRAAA
CHO parental Ca = ATP-evoked calcium signal inhibitors, parental CHO, primary screen, counter-screen for OX1R antagonist project, cell-based, fluorescence, Fluo-8 calcium dye | parental CHO-K1, ATP-induced calcium, Fluo-8 fluorescence | inhibition, % at 5.6 µM | actives 0.63% (n = 330,000);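 active means inhibition above that plate's mean sample inhibition plus 3 SD, cut at about 26% in these data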
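Assay system – parental CHO cells · Reagent – ATP stimulus · Detection – intracellular calcium via Fluo-8 no-wash fluorescent dye · Evaluation – percent inhibition of ATP-evoked calcium rise, normalized to controls · Controls – ATP wells versus no-ATP DMSO wells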
GPR7 antag conf = GPR7 receptor antagonists, confirmation, cell-based, fluorescence, single concentration. shares compounds with GPR7 antag. AID 1952, 2009. actives 52% (n = 2,400). GPR7-expressing cells, calcium fluorescence antagonist mode. inhibition, % at 4.4 µM; in the data active means inhibition above about 24%;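 further: stimulated with the GPR7 agonist NPW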
MCHR1 antagonist = MCHR1 antagonists in cells, counter-screen for GPR7 antagonist project, cell-based, fluorescence, human; shares compounds with GPR7 antag; MCHR1-expressing cells, fluorescence antagonist assay; inhibition, % at 4.4 µM; actives 62% (n = 2,400); in the data active means inhibition above about 22%
Of the large screens only hits and unclear results are named; the others gave an inactive call (follow-up assays come after a bar, where shown). In the library only some 3.2% were active in any assay of this set; here they are far more common.

CCOC(=O)Cn1cc(/C=N/NC(=O)c2cc3ccccc3o2)c2ccccc21	GPR7 antag 26 | GPR7 antag conf inactive | MCHR1 antagonist 28
O=C(COC(=O)[C@H](Cc1ccccc1)NC(=O)c1ccco1)Nc1ccccc1	none (no result: TRPML3 agonist, TRPN1 ag, GPR7 antag)
CC[n+]1c(/C=C/N(C)c2ccccc2)oc2ccc(Cl)cc21	none
CSCCC(Nc1ncnc2ccc(Br)cc12)C(=O)O (stereo unspecified)	none
Nc1ccc(N2CCN(c3ccc(Cl)c(Cl)c3)CC2)cc1	none
O=C1Cc2cc(NS(=O)(=O)c3cc(F)ccc3F)cc3c2N1CCC3	none (no result: TRPML3 agonist, TRPN1 ag, GPR7 antag)
Cc1ccc(N2C(=O)C3C4C=CC(CNC(=S)Nc5ccc(Cl)cc5)(O4)C3C2=O)cc1 (stereo unspecified)	GPR7 antag 21 | GPR7 antag conf 29 | MCHR1 antagonist inactive
O=c1[nH]c2ccccc2c(O)c1Cc1ccccc1	GPR7 antag 22 | GPR7 antag conf inactive | MCHR1 antagonist inactive
CN(c1ccccc1)S(=O)(=O)c1ccc(NC(=O)c2nc(S(C)(=O)=O)ncc2Cl)cc1	GPR7 antag 92 (no result: TRPML3 agonist, TRPN1 ag) | GPR7 antag conf 91 | MCHR1 antagonist 102
CCCCC(=O)Nc1ncc(S(=O)(=O)c2ccc([N+](=O)[O-])cc2)s1	GPR7 antag 35 (no result: TRPML3 agonist, TRPN1 ag) | GPR7 antag conf 26 | MCHR1 antagonist 25
COc1cccc(-n2ccnc2SCC(=O)Nc2cc(OC)ccc2OC)c1	GPR7 antag 38 | GPR7 antag conf inactive | MCHR1 antagonist 38
O=C(Nc1cccc(Cl)c1N1CCCC1)c1ccc([N+](=O)[O-])o1	none
O=C(Oc1cccc(Nc2ncnc3ccccc23)c1)c1cccnc1	none
CCOC(=O)Nc1cc(=O)c2ccccc2o1	GPR7 antag 21 | GPR7 antag conf inactive | MCHR1 antagonist inactive
O=[N+]([O-])c1ccc(COP(=O)(O)OCc2ccc([N+](=O)[O-])cc2)cc1	none (no result: TRPML3 agonist, TRPN1 ag, GPR7 antag)
O=C(NCCC1=CCCCC1)C1CC(=O)N(Cc2ccccc2)C1 (stereo unspecified)	none (no result: TRPML3 agonist, TRPN1 ag)
O=[N+]([O-])c1cccc(NC(=S)Nc2nc(-c3ccccc3Cl)cs2)c1	GPR7 antag 27, CHO parental Ca 64 (no result: TRPML3 agonist, TRPN1 ag) | GPR7 antag conf 42 | MCHR1 antagonist 55
CCc1ccc(Cn2nnc(C(=O)NCc3ccccc3OC)c2N)cc1	GPR7 antag 25 | GPR7 antag conf inactive | MCHR1 antagonist inactive
NS(=O)(=O)c1ccc(O)c(N2C(=O)c3cccc4c(C(=O)O)ccc(c34)C2=O)c1	none
O=C(NCCc1ccccc1)C1CCN(Cc2cccc3ccccc23)CC1	GPR7 antag 28 (no result: TRPML3 agonist, TRPN1 ag) | GPR7 antag conf inactive | MCHR1 antagonist inactive
CCC(NC(=O)c1cc(COc2ccc(F)cc2Cl)on1)c1ccncc1 (stereo unspecified)	GPR7 antag 30 (no result: TRPML3 agonist, OX1R antag-1, TRPN1 ag, OX1R antag-2, CHO parental Ca) | GPR7 antag conf inactive | MCHR1 antagonist 47
CNC(=O)c1ccsc1NC(=O)C1CCCN1S(=O)(=O)c1cccs1 (stereo unspecified)	none (no result: TRPML3 agonist, TRPN1 ag, GPR7 antag)
COC(=O)[C@@]1(Cc2ccc(F)cc2)[C@H]2c3cc(C(=O)N(C)C)n(Cc4ccccc4)c3C[C@H]2CN1C(=O)c1ccccc1	none (no result: GPR7 antag) | MCHR1 antagonist inactive
COc1ccc(Br)cc1/C=C1\Oc2ccccc2NC1=O	none (no result: TRPML3 agonist, TRPN1 ag)
CCOC(=O)C1(P(=O)(c2ccc(Cl)cc2)c2ccc(Cl)cc2)CCC1	GPR7 antag 25 | GPR7 antag conf inactive | MCHR1 antagonist inactive
COc1ccc(OCc2nc(C#N)c(N3CCN(c4ccc(OC)cc4)CC3)o2)cc1	GPR7 antag 43 (no result: OX1R antag-1, OX1R antag-2, CHO parental Ca) | GPR7 antag conf 48 | MCHR1 antagonist 50
CC(=O)c1ccc(Nc2ccc(-c3ccccc3C)nn2)cc1	none
CCOc1ccc(C(=O)Nc2cccc3ncccc23)cc1Br	GPR7 antag 26 | GPR7 antag conf inactive | MCHR1 antagonist inactive
O=C(N/N=C/c1ccccc1C(F)(F)F)c1ccc2nc[nH]c2c1	none (no result: TRPML3 agonist, TRPN1 ag)
O=[N+]([O-])c1cc(Cl)cc(/C=N\Nc2ccccn2)c1O	none
Cc1c(NC(=O)c2cccc(NC(=O)COc3cccc(Br)c3)c2)c(=O)n(-c2ccccc2)n1C	none (no result: TRPML3 agonist, TRPN1 ag, GPR7 antag)
COc1cc(/C=N/O)cc(Br)c1OCc1ccc(Cl)cc1	none
COc1cccc(C(=O)/C=C/Nc2ccc(S(=O)(=O)Nc3ccc(C(C)=O)cc3)cc2)c1	none
COc1ccc(CN(C)C(=O)c2[nH]c(C)c(C(C)=O)c2C)c(OC)c1OC	GPR7 antag 21 (no result: TRPML3 agonist, TRPN1 ag) | GPR7 antag conf inactive | MCHR1 antagonist inactive
COc1ccccc1CNCC(c1ccccc1)c1ccccc1	GPR7 antag 42 (no result: TRPML3 agonist, TRPN1 ag) | GPR7 antag conf 46 | MCHR1 antagonist 34
C=CCS(=O)(=O)N1CCCC(Cc2ccccc2C)(C(=O)OCC)C1 (stereo unspecified)	GPR7 antag 31 (no result: TRPML3 agonist, TRPN1 ag) | GPR7 antag conf inactive | MCHR1 antagonist inactive
Cc1ccc(S(=O)(=O)N2CCN(C(C)C)CC2)cc1	none
O=C(c1ccc(Br)cc1)C(CN1CCOCC1)c1ccccc1 (stereo unspecified)	GPR7 antag 67 (no result: TRPML3 agonist, TRPN1 ag) | GPR7 antag conf 59 | MCHR1 antagonist 86
Cc1onc(-c2cccc(Cl)c2Cl)c1C(=O)O/N=C(\N)c1ccc([N+](=O)[O-])o1	GPR7 antag 31 | GPR7 antag conf 45 | MCHR1 antagonist 55
CS(=O)(=O)c1ccc2nc(NC(=O)Nc3ccc(Cl)c(Cl)c3)sc2c1	none
COC(=O)c1c(C)nc2c(c(SC)nn2-c2ccccc2)c1N	none
COc1ccc(/C=N/NC(=O)c2ccc[nH]2)cc1	none (no result: TRPML3 agonist, TRPN1 ag)
CC(=O)c1cccc(NC(=O)c2ccc3c(c2)CCCC3)c1	GPR7 antag 43 (no result: TRPML3 agonist, TRPN1 ag) | GPR7 antag conf inactive | MCHR1 antagonist 41
